Reference: ChEMBL document CHEMBL3232883, “Triaryl-substituted Schiff bases are high-affinity subtype-selective ligands for the estrogen receptor” (J Med Chem, 2014)
Active and inactive are the calls of the source. The calls are words filed in the database; no cut-off is given here.

How the values were obtained:
[1] = target: T1, Estrogen receptor (Homo sapiens) (UniProt P03372); experiment: Antagonist activity at ERalpha (unknown origin) expressed in human HepG2 cells assessed as inhibition of transcriptional activation after 24 hrs by ERE-luciferase reporter gene assay relative to 17beta-estradiol; type: cell-based
T1 sequence (whole entry): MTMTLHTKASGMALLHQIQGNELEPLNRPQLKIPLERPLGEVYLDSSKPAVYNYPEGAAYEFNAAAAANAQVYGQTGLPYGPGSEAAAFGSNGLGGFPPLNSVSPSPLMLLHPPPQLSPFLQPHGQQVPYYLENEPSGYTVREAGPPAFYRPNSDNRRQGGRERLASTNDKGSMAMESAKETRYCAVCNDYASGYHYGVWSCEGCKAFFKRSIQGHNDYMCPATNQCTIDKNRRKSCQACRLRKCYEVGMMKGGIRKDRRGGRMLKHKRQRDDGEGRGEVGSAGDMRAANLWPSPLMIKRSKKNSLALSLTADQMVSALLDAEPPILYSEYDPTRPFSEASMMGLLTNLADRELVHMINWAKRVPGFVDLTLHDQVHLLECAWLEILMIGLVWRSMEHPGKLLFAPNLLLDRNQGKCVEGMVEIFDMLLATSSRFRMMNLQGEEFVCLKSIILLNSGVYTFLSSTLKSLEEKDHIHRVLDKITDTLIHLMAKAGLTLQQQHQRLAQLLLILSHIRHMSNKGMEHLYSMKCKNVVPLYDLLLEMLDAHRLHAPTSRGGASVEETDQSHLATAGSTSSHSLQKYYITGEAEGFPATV
Method in brief: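 Antagonist mode used HepG2 cells cotransfected with a 3×ERE-luciferase reporter plus an ERα expression vector and steroid-deprived in phenol red-free medium with 10% charcoal-dextran-stripped FBS. Cells received 10 nM estradiol together with increasing compound concentrations across a 10 μM to 100 pM dose curve. Luciferase was measured after 24 h and normalized to DMSO (0%) and the top of the E2 curve (100%).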

[2] = target: T1, Estrogen receptor (Homo sapiens); experiment: Agonist activity at ERalpha (unknown origin) expressed in human HepG2 cells assessed as transcriptional activation after 24 hrs by ERE-luciferase reporter gene assay relative to 17beta-estradiol; type: cell-based
Method in brief: (§1)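 HepG2 cells were cotransfected with a 3×ERE-luciferase reporter (10 μg) plus an ERα or ERβ expression vector (1.6 μg) per 10 cm dish. The next day they were replated at 20 000 cells/well in phenol red-free medium with 10% charcoal-dextran-stripped FBS and held overnight. Cells were then dosed over a 12-point range of 10 μM to 100 pM. Luciferase was read after 24 h, with DMSO set as 0% and the top of the E2 curve as 100%.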

Homo sapiens = organism: Homo sapiens; experiment: Selectivity ratio of RBA for human full length ERbeta to RBA for human full-length ERalpha
Estrogen receptor beta [3] = target: T2, Estrogen receptor beta (Homo sapiens, UniProt Q92731); experiment: Agonist activity at ERbeta (unknown origin) expressed in human HepG2 cells assessed as transcriptional activation after 24 hrs by ERE-luciferase reporter gene assay; type: cell-based
Method in brief: (§2)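 HepG2 cells were grown in DMEM with 10% FBS and transfected with a 3×ERE-luciferase reporter plus an ERα or ERβ expression vector. The next day cells were moved to phenol red-free medium with 10% charcoal-dextran-stripped FBS, plated at 20 000 cells/well and left overnight. Ligand was then added as a 12-point dose curve from 10 μM to 100 pM. Luciferase was read after 24 h, normalized to DMSO as 0% and the top of the E2 curve as 100%.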

Estrogen receptor beta [4] = target: T2, Estrogen receptor beta; experiment: Antagonist activity at ERbeta (unknown origin) expressed in human HepG2 cells assessed as inhibition of 17beta-estradiol-induced transcriptional activation after 24 hrs by ERE-luciferase reporter gene assay; type: cell-based
Method in brief: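 ERβ-transfected, steroid-deprived HepG2 cells carrying a 3×ERE-luciferase reporter were co-treated with 10 nM estradiol and test ligand over a range of 10 μM to 100 pM. Luciferase was read after 24 h, with each plate normalized to DMSO (0%) and the maximal E2 response (100%). IC50 and % efficacy were derived from the dose curves.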

Estrogen receptor beta [5] = target: T2, Estrogen receptor beta; experiment: Agonist activity at ERbeta (unknown origin) expressed in human HepG2 cells assessed as transcriptional activation after 24 hrs by ERE-luciferase reporter gene assay relative to 17beta-estradiol; type: cell-based; method in brief: as §1
Estrogen receptor = target: T3, Estrogen receptor (Homo sapiens, UniProt P03372); experiment: Agonist activity at ERalpha (unknown origin) expressed in human HepG2 cells assessed as transcriptional activation after 24 hrs by ERE-luciferase reporter gene assay; type: cell-based; method in brief: as §2
T3 sequence (P03372 whole entry): T1 sequence (whole entry)

[6] = target: T1, Estrogen receptor (Homo sapiens); experiment: Displacement of [3H]-estradiol from human full-length ERalpha after 18 to 24 hrs by competitive radiometric binding assay relative to estradiol
Estrogen receptor beta [7] = target: T2, Estrogen receptor beta; experiment: Displacement of [3H]-estradiol from human full-length ERbeta after 18 to 24 hrs by competitive radiometric binding assay relative to estradiol
HepG2 = experiment: Agonist activity at ERalpha (unknown origin) harboring N-terminal AF1 domain deleted mutant expressed in human HepG2 cells assessed as transcriptional activation after 24 hrs by ERE-luciferase reporter gene assay; type: cell-based

T2 sequence (Q92731 whole entry): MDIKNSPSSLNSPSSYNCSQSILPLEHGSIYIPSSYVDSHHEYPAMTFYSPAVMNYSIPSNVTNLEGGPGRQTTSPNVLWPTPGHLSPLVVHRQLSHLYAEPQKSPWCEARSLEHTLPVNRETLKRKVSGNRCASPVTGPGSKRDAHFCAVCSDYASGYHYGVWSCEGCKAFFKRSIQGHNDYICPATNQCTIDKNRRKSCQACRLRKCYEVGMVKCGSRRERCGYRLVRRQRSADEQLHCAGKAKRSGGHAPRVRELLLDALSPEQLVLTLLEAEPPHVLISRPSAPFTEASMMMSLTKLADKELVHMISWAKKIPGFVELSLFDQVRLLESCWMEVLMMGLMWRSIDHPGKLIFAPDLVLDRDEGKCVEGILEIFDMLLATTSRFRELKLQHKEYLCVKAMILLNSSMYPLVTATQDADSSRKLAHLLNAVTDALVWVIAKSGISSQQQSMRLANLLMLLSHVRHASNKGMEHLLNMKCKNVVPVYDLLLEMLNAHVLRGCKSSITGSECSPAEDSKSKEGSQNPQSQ

| Efficacy [1] | Efficacy [2] | Selectivity ratio (Homo sapiens) | EC50 (Estrogen receptor beta [3]) | IC50 (Estrogen receptor beta [4]) | Efficacy (Estrogen receptor beta [5]) | EC50 (Estrogen receptor) | RBA [6] | RBA (Estrogen receptor beta [7]) | Compound | Activity (HepG2) |
| --- | --- | --- | --- | --- | --- | --- | --- | --- | --- | --- |
| 111% | 95% | 0.5 | 332 nM | 300 nM | 16% | 14 nM | 1.86% | 0.99% | Oc1ccc(N=C(c2ccc(O)cc2)c2ccc(O)cc2)cc1 | inactive |
| 102% | 102% | 0.5 | 276 nM |  | 38% | 17 nM | 10.5% | 5.33% | COc1ccc(/N=C(\c2ccc(O)cc2)c2ccc(O)cc2O)cc1 |  |
| 122% | 103% | 1.9 | 10900 nM | 241 nM | 20% | 16 nM | 9.12% | 17.1% | Cc1ccc(/N=C(\c2ccc(O)cc2)c2ccc(O)cc2O)cc1 | inactive |
| 111% | 113% | 1.1 | 12500 nM | 100 nM | 24% | 9 nM | 64.6% | 70.3% | Oc1ccc(/C(=N\c2ccc(Br)cc2)c2ccc(O)cc2O)cc1 | inactive |
| 124% | 108% | 1.3 |  | 139 nM | 23% | 10 nM | 21.1% | 27.7% | Oc1ccc(/C(=N\c2ccc(F)cc2)c2ccc(O)cc2O)cc1 | inactive |
| 123% | 114% | 2.5 | 385 nM | 180 nM | 19% | 4 nM | 15.5% | 38.1% | Oc1ccc(/C(=N\c2ccc(Cl)cc2)c2ccc(O)cc2O)cc1 | inactive |
| 134% | 102% | 1.3 | 628 nM | 6 nM | 25% | 7 nM | 14.6% | 18.5% | Oc1ccc(/C(=N\c2ccccc2)c2ccc(O)cc2O)cc1 |  |
| 109% | 102% | 2.5 |  | 16 nM | 10% | 10 nM | 41.8% | 114% | Oc1ccc(C(=Nc2cccc(Cl)c2)c2ccc(O)cc2)cc1 | inactive |
| 83% | 104% | 1.5 |  | 19 nM | 37% | 1 nM | 62.8% | 97% | Oc1ccc(C(=Nc2ccccc2Cl)c2ccc(O)cc2)cc1 | inactive |
| 100% | 111% | 0.9 | 2 nM | 16 nM | 31% |  | 53.3% | 45.1% | Cc1ccccc1/N=C(\c1ccc(O)cc1)c1ccc(O)cc1O | inactive |
| 104% | 89% | 4.2 |  | 24 nM | 3% | 23 nM | 33.4% | 139% | Oc1ccc(C(=Nc2cccc(C(F)(F)F)c2)c2ccc(O)cc2)cc1 | inactive |
| 108% | 97% | 0.5 |  | 417 nM | 51% | 7 nM | 2.25% | 1.23% | Oc1ccc(/N=C(\c2ccc(O)cc2)c2ccc(O)cc2O)cc1 | inactive |
